{"source": "ChEMBL document CHEMBL3853331", "about": "“Preparation, Antiepileptic Activity, and Cardiovascular Safety of Dihydropyrazoles as Brain-Penetrant T-Type Calcium Channel Blockers” (J Med Chem, 2016)", "key": {"[1]": {"experiment": "Drug uptake in Wistar rat brain at 30 mg/kg, po measured after 1 hr", "format": "ADME, organism-based", "details": "read-out: Drug uptake", "outline": "(§1)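 Male Wistar rats given oral doses of 10, 30 or 100 mg/kg. Plasma, brain and CSF collected at 1 h, and at 3 h for the 10 mg/kg dose; compound concentrations measured in each.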"}, "[2]": {"experiment": "Tmax in Wistar rat plasma at 2 mg/kg, po", "format": "ADME, organism-based"}, "[3]": {"experiment": "Volume of distribution at steady state in Wistar rat plasma at 0.2 mg/kg, iv", "format": "ADME, organism-based", "details": "read-out: Vdss"}, "Rattus norvegicus [4]": {"species_on_record": "Rattus norvegicus", "experiment": "Inhibition of Wistar rat brain neuronal sodium channel assessed as reduction in peak inward current at 10 uM measured during first peak", "outline": "(§2)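 Cortical neurons from E18 Wistar rat embryos, cultured 9-15 days, recorded by manual patch clamp from a holding potential of -80 mV. K+ currents: one 50-ms step to 0 mV, fast as peak outward and slow as end-of-pulse current. Na+ currents: train of fifteen 10-ms steps to 0 mV, peak inward current read at the first and last pulses. Effects read at least 180 s after application.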"}, "[5]": {"experiment": "Drug uptake in Wistar rat brain at 10 mg/kg, po measured after 3 hrs", "format": "ADME, organism-based", "details": "read-out: Drug uptake", "outline": "as §1"}, "[6]": {"experiment": "Drug uptake in Wistar rat CSF at 30 mg/kg, po measured after 1 hr", "format": "ADME, organism-based, Cerebrospinal fluid", "details": "read-out: Drug uptake", "outline": "as §1"}, "[7]": {"experiment": "Tmax in Beagle dog plasma at 10 mg/kg, po", "format": "ADME, organism-based, Canis lupus familiaris"}, "[8]": {"experiment": "Unbound drug level in Wistar rat brain at 100 mg/kg, po measured after 1 hr", "format": "ADME, organism-based", "details": "in vivo"}, "[9]": {"target": "T1, Voltage-dependent T-type calcium channel subunit alpha-1G (Homo sapiens, UniProt O43497)", "T1 sequence (O43497 whole entry)": "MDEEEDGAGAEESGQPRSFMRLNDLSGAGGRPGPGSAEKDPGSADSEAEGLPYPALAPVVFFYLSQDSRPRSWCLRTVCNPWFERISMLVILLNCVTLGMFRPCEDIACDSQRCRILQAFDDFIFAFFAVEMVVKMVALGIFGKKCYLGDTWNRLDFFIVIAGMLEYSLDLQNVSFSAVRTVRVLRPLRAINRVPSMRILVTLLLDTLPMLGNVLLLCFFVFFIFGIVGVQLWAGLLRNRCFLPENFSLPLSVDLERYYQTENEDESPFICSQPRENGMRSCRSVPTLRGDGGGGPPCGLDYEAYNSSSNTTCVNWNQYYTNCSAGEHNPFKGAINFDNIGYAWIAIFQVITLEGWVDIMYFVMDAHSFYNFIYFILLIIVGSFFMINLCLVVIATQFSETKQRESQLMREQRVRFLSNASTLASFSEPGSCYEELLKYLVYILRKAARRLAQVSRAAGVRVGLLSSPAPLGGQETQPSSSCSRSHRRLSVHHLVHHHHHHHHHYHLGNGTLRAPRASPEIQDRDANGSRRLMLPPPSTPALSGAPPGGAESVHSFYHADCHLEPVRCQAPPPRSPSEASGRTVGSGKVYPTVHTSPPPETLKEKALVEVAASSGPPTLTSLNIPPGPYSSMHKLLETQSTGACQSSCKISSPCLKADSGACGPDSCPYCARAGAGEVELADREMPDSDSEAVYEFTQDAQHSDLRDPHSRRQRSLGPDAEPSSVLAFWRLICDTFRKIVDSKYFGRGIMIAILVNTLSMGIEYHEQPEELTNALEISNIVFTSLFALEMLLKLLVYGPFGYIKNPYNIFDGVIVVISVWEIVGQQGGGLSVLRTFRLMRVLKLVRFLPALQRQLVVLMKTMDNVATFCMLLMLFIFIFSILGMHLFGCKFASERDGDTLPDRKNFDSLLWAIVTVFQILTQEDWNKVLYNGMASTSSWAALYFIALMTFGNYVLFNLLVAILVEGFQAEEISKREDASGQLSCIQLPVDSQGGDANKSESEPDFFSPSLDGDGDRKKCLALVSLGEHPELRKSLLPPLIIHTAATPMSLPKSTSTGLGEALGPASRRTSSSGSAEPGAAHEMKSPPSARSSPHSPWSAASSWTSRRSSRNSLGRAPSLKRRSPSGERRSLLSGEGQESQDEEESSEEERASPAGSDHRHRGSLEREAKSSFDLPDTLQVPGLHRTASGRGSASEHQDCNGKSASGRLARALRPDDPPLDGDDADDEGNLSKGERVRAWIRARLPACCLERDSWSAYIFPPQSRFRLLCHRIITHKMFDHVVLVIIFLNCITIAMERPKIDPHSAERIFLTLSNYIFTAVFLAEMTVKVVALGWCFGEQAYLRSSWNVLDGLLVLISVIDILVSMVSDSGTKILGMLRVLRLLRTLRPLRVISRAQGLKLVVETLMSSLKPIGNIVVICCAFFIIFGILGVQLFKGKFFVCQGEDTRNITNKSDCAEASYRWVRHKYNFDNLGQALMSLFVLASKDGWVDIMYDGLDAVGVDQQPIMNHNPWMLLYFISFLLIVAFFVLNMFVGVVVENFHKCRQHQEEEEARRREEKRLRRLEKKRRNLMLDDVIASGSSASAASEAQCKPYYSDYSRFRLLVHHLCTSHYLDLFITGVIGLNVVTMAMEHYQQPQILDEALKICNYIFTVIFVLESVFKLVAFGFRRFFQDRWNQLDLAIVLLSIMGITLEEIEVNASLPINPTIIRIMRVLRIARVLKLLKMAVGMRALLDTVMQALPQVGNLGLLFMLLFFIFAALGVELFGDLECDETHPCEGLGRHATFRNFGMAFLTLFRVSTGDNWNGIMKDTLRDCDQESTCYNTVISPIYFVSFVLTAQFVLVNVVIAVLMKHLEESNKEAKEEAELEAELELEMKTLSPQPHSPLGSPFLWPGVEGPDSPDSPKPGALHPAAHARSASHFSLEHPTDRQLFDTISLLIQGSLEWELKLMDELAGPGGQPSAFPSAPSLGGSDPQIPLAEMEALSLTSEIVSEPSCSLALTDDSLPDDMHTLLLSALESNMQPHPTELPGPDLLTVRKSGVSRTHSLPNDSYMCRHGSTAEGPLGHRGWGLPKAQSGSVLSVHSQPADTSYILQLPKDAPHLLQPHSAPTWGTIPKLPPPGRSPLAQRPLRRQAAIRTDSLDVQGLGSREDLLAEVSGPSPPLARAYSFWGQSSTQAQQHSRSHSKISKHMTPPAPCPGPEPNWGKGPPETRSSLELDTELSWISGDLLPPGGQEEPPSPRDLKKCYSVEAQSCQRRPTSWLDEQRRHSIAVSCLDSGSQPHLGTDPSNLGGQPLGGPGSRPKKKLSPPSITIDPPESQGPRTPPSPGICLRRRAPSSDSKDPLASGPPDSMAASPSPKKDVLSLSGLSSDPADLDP", "experiment": "Inhibition of human T-type calcium channel Cav3.1 expressed in CHO cells assessed as inhibition of calcium tail current at -90 mV holding potential measured after 150 secs by QPatch assay", "format": "cell-based", "outline": "(§3)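 CHO cells stably expressing human Cav3.1, Cav3.2 or Cav3.3, automated QPatch recording. 3-ms depolarization to +20 mV from a holding potential of -90 or -60 mV. Ca2+ tail current measured at -60 mV. Cs-glutamate internal and TEA-Cl external solution with 5 mM Ca2+. Effect read 150 s after application.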"}, "[10]": {"target": "T2, Voltage-dependent T-type calcium channel subunit alpha-1I (Homo sapiens, UniProt Q9P0X4)", "T2 sequence (Q9P0X4 whole entry)": "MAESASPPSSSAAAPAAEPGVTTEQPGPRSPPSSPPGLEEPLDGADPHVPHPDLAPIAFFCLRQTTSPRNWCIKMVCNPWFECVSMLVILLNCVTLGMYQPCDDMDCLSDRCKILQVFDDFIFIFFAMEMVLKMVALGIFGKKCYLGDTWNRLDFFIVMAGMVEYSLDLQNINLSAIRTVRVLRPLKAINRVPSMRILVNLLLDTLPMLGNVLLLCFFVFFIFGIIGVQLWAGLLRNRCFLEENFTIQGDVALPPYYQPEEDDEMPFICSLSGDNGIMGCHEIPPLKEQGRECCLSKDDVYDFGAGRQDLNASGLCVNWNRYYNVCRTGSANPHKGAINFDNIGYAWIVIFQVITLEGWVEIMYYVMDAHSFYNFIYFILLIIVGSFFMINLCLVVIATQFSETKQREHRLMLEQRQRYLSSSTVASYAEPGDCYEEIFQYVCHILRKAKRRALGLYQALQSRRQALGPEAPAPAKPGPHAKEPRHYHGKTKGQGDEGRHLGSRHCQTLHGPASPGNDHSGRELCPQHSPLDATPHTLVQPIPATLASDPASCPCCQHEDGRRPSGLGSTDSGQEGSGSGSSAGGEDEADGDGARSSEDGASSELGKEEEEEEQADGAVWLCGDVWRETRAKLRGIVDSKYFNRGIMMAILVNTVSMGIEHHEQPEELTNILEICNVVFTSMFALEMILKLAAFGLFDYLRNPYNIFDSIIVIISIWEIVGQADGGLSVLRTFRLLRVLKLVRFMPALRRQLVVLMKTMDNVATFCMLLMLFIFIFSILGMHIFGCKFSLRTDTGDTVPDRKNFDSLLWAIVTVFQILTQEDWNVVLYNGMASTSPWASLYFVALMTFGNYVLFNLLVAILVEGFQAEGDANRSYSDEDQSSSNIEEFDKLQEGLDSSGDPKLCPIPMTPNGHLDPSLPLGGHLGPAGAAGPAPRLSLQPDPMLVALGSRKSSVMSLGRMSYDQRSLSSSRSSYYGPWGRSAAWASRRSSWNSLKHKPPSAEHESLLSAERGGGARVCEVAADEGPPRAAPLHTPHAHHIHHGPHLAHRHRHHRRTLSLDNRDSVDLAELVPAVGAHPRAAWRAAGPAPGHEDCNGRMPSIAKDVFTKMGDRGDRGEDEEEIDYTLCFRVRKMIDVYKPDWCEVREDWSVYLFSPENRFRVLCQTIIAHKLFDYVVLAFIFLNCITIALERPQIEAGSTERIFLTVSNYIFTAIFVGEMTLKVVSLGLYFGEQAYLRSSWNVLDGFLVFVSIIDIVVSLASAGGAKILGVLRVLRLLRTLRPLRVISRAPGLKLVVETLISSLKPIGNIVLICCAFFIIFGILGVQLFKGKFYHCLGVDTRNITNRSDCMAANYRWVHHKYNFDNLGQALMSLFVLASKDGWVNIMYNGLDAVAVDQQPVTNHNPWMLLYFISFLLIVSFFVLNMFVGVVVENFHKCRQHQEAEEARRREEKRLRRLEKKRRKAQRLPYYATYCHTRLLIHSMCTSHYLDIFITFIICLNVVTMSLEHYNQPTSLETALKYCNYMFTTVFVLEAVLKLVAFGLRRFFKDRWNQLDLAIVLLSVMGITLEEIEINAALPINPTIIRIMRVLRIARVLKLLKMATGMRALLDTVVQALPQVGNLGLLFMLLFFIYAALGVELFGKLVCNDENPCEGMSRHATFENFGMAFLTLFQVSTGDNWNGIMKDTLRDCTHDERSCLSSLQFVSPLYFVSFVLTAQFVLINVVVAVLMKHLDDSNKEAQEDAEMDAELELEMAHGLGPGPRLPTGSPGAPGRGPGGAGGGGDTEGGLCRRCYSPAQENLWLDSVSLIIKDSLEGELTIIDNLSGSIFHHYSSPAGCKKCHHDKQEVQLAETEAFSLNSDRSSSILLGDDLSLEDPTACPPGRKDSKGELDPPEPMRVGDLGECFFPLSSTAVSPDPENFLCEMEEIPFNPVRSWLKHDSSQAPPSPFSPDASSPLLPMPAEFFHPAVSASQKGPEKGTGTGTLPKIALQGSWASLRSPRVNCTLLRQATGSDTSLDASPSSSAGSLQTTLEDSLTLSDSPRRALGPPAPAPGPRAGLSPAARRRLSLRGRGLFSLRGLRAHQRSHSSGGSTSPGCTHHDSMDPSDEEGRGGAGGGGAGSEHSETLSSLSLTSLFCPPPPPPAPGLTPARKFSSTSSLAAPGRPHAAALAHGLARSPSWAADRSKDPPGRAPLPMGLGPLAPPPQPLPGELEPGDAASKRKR", "experiment": "Inhibition of T-type calcium channel Cav3.3 (unknown origin) expressed in HEK293 cells assessed as calcium influx by Fluo-4-AM dye-based FLIPR assay", "format": "cell-based", "outline": "(§4)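 HEK293 cells stably expressing the channel, seeded overnight and loaded 1 h at 37°C with 3 µM Fluo-4-AM. Compounds given as a 3-fold dilution series from 10 µM to 0.05 nM and incubated 3 min. For T-type channels, dilutions in TEAC buffer and stimulation with 10 mM final CaCl2. For Cav1.2, dilutions in assay buffer and stimulation with 20 mM final KCl. IC50 from area under the fluorescence trace against vehicle; mean of at least two experiments.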"}, "[11]": {"experiment": "Drug uptake in Wistar rat CSF at 10 mg/kg, po measured after 1 hr", "format": "ADME, organism-based, Cerebrospinal fluid", "details": "read-out: Drug uptake", "outline": "as §1"}, "Rattus norvegicus [12]": {"tested_on": "Rattus norvegicus", "experiment": "Cardiovascular toxicity in spontaneously hypertensive rat assessed as decrease in mean […] pressure at 100 mg/kg, po by telemetry method", "format": "organism-based", "details": "in vivo", "outline": "(§5)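 Conscious, freely moving male spontaneously hypertensive rats with telemetry recording MAP, HR and ECG. Single oral dose (5 ml/kg) given as a suspension in 0.5% w/v methylcellulose in water, in the morning during the sleep phase. Vehicle controls run in parallel, n = 8 per group.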"}, "Rattus norvegicus [13]": {"tested_on": "Rattus norvegicus", "experiment": "Cardiovascular toxicity in spontaneously hypertensive rat assessed as reduction in heart rate at 100 mg/kg, po within 6 hrs post dose", "format": "organism-based", "details": "in vivo", "outline": "as §5"}, "Rattus norvegicus [14]": {"tested_on": "Rattus norvegicus", "experiment": "Cardiovascular toxicity in spontaneously hypertensive rat assessed as reduction in heart rate at 100 mg/kg, po", "format": "organism-based", "details": "in vivo", "outline": "as §5"}, "[15]": {"experiment": "Half life in Wistar rat plasma at 0.2 mg/kg, iv administered 2 hrs after aminobenzotriazol-treatment", "format": "ADME, organism-based", "outline": "(§6)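 Male Wistar rats dosed iv at 0.2 mg/kg or po at 2 mg/kg. In the inhibited arm, the broad CYP inhibitor aminobenzotriazol was given orally 2 h before dosing. Clearance, Vss and half-life derived from plasma concentrations after the iv dose; Cmax and Tmax from the po dose.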"}, "Cytochrome P450 3A4": {"target": "Cytochrome P450 3A4 (Homo sapiens, UniProt P08684)", "sequence (P08684 whole entry)": "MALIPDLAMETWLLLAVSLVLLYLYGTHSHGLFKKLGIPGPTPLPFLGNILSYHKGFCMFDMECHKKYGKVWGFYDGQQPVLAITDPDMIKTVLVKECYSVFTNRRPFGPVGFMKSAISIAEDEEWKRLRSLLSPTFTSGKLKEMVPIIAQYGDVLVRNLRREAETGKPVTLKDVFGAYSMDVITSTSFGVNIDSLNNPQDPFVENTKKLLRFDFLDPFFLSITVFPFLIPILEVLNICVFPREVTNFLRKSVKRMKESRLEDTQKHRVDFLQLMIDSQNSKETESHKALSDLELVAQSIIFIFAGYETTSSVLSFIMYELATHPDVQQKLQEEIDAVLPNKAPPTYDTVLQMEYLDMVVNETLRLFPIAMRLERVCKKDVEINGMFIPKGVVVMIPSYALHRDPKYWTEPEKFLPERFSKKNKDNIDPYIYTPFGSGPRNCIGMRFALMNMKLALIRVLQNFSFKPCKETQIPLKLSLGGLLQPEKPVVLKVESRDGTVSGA", "experiment": "Inhibition of CYP3A4 (unknown origin) using midazolam as substrate", "format": "ADME"}, "[16]": {"target": "T2, Voltage-dependent T-type calcium channel subunit alpha-1I", "experiment": "Inhibition of human T-type calcium channel Cav3.3 expressed in CHO cells assessed as inhibition of calcium tail current at -90 mV holding potential measured after 150 secs by QPatch assay", "format": "cell-based", "outline": "as §3"}, "[17]": {"experiment": "Tmax in Wistar rat plasma at 2 mg/kg, po administered 2 hrs after aminobenzotriazol-treatment", "format": "ADME, organism-based", "outline": "(§7)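 Rats dosed orally with the CYP inhibitor aminobenzotriazol 2 h before the iv dose of 0.2 mg/kg. Oral dose was 2 mg/kg.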"}, "[18]": {"target": "T1, Voltage-dependent T-type calcium channel subunit alpha-1G", "experiment": "Inhibition of T-type calcium channel Cav3.1 (unknown origin) expressed in HEK293 cells assessed as calcium influx by Fluo-4-AM dye-based FLIPR assay", "format": "cell-based", "outline": "as §4"}, "[19]": {"experiment": "Volume of distribution at steady state in Wistar rat plasma at 0.2 mg/kg, iv administered 2 hrs after aminobenzotriazol-treatment", "format": "ADME, organism-based", "details": "read-out: Vdss", "outline": "as §7"}, "[20]": {"experiment": "Metabolic stability in human microsomes measured per mg protein", "format": "ADME, Microsome"}, "[21]": {"experiment": "Cmax in Wistar rat plasma at 2 mg/kg, po administered 2 hrs after aminobenzotriazol-treatment", "format": "ADME, organism-based", "set-up": "dose 2 mg/kg, route oral", "outline": "as §6"}, "MDR1 [22]": {"tested_on": "MDR1", "experiment": "Apparent permeability across apical to basolateral side in MDCK cells expressing MDR1 (unknown origin) at 1 uM", "format": "ADME, cell-based, Canis lupus familiaris", "details": "dog", "outline": "(§8)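 MDR1-transfected MDCK cell monolayers. Compound tested at 1 µM. Apparent permeability measured in both directions, apical to basolateral and basolateral to apical. Efflux ratio taken from the two directional permeabilities.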"}, "Rattus norvegicus [23]": {"tested_on": "Rattus norvegicus", "experiment": "Cardiotoxicity in rat assessed as QT prolongation at 100 mg/kg by electrophysiology method", "format": "toxicity, organism-based", "details": "in vivo", "outline": "as §5"}, "Rattus norvegicus [24]": {"tested_on": "Rattus norvegicus", "experiment": "Cardiovascular toxicity in spontaneously hypertensive rat assessed as induction of AV block type 2 at 100 mg/kg, po by telemetry method", "format": "organism-based", "details": "in vivo", "outline": "as §5"}, "[25]": {"experiment": "Aqueous solubility of the compound at pH 4 by UV-HPLC method", "format": "physicochemical", "outline": "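Compound dispensed from a 10 mM DMSO stock and the solvent evaporated. Residue stirred 24 h at room temperature in buffer: citrate (55 mM) pH 4.0 or phosphate (67 mM) pH 7.0. Mixture filtered by centrifugation. Filtrate concentration measured by HPLC-UV against calibration solutions.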"}, "[26]": {"experiment": "Cmax in Wistar rat plasma at 2 mg/kg, po", "format": "ADME, organism-based", "set-up": "dose 2 mg/kg, route oral", "outline": "as §6"}, "[27]": {"experiment": "Fraction unbound in Wistar rat microsomes", "format": "ADME, Microsome"}, "MDR1 [28]": {"tested_on": "MDR1", "experiment": "Efflux ratio of permeability in MDCK cells expressing MDR1 (unknown origin)", "format": "ADME, cell-based, Canis lupus familiaris", "details": "dog", "outline": "as §8"}, "[29]": {"experiment": "Plasma concentration in Wistar rat at 10 mg/kg, po measured after 3 hrs", "format": "ADME, organism-based"}, "MDR1 [30]": {"tested_on": "MDR1", "experiment": "Apparent permeability across basolateral to apical side in MDCK cells expressing MDR1 (unknown origin) at 1 uM", "format": "ADME, cell-based, Canis lupus familiaris", "details": "dog", "outline": "as §8"}, "Rattus norvegicus [31]": {"species_on_record": "Rattus norvegicus", "experiment": "Inhibition of Wistar rat brain neuronal sodium channel assessed as peak inward current at 10 uM measured during last peak", "outline": "as §2"}, "[32]": {"experiment": "Metabolic stability in rat microsomes measured per mg protein", "format": "ADME, Microsome"}, "[33]": {"experiment": "Oral bioavailability in Wistar rat plasma at 2 mg/kg", "format": "ADME, organism-based"}}, "data": [{"smiles": "O=C(Nc1ccc(F)cc1)N1N=C(c2ccncc2)CC1c1ccc(F)cc1", "note": "(centres undefined)", "values": [{"measurement": "concentration at 1 h", "setting": "[1]", "result": 2570, "unit": "nM"}, {"measurement": "Tmax", "setting": "[2]", "result": 0.25, "unit": "h"}, {"measurement": "Vd", "setting": "[3]", "result": 23, "unit": "L/kg"}, {"measurement": "inhibition", "setting": "Rattus norvegicus [4]", "result": 15, "unit": "%"}, {"measurement": "concentration at 3 h", "setting": "[5]", "result": 1150, "unit": "nM"}, {"measurement": "concentration at 1 h", "setting": "[6]", "result": 47, "unit": "nM"}, {"measurement": "Tmax", "setting": "[7]", "result": 0.75, "unit": "h"}, {"measurement": "Drug uptake(free)", "setting": "[8]", "result": 128, "unit": "nM"}, {"measurement": "IC50", "setting": "[9]", "result": 1800, "unit": "nM"}, {"measurement": "IC50", "setting": "[10]", "result": 340, "unit": "nM"}, {"measurement": "concentration at 1 h", "setting": "[11]", "result": 19, "unit": "nM"}, {"measurement": "Activity", "setting": "Rattus norvegicus [12]", "result": 12, "unit": "mmHg"}, {"measurement": "Activity", "setting": "Rattus norvegicus [13]", "result": "Non-Toxic"}, {"measurement": "Activity", "setting": "Rattus norvegicus [14]", "result": "Toxic"}, {"measurement": "half-life", "setting": "[15]", "result": 120, "unit": "h"}, {"measurement": "IC50", "setting": "Cytochrome P450 3A4", "result": 18000, "unit": "nM"}, {"measurement": "IC50", "setting": "[16]", "result": 7000, "unit": "nM"}, {"measurement": "Tmax", "setting": "[17]", "result": 6.6, "unit": "h"}, {"measurement": "IC50", "setting": "[18]", "result": 29, "unit": "nM"}, {"measurement": "Vd", "setting": "[19]", "result": 17, "unit": "L/kg"}, {"measurement": "microsomal CLint", "setting": "[20]", "result": 21, "unit": "µL/min/mg"}, {"measurement": "Cmax", "setting": "[21]", "result": 150, "unit": "nM"}, {"measurement": "Papp A→B at 1 µM", "setting": "MDR1 [22]", "result": 45, "unit": "×10⁻⁶ cm/s"}, {"measurement": "Activity", "setting": "Rattus norvegicus [23]", "result": "Non-Toxic"}, {"measurement": "Activity", "setting": "Rattus norvegicus [24]", "result": "Toxic"}, {"measurement": "solubility", "setting": "[25]", "result": 33, "unit": "µg/mL"}, {"measurement": "Cmax", "setting": "[26]", "result": 27, "unit": "nM"}, {"measurement": "fraction unbound", "setting": "[27]", "result": 0.5}, {"measurement": "efflux ratio", "setting": "MDR1 [28]", "result": 1}, {"measurement": "concentration at 3 h", "setting": "[29]", "result": 290, "unit": "nM"}, {"measurement": "Papp B→A at 1 µM", "setting": "MDR1 [30]", "result": 44, "unit": "×10⁻⁶ cm/s"}, {"measurement": "inhibition", "setting": "Rattus norvegicus [31]", "result": 26, "unit": "%"}, {"measurement": "microsomal CLint", "setting": "[32]", "result": 104, "unit": "µL/min/mg"}, {"measurement": "bioavailability", "setting": "[33]", "result": 4, "unit": "%"}]}]}
